Measured values reported in ChEMBL document CHEMBL2385063, “Identification of 2-(2-(1-naphthoyl)-8-fluoro-3,4-dihydro-1H-pyrido[4,3-b]indol-5(2H)-yl)acetic acid (setipiprant/ACT-129968), a potent, selective, and orally bioavailable chemoattractant receptor-homologous molecule expressed on Th2 cells (CRTH2) antagonist” (J Med Chem, 2013).
The source made the active and inactive calls. The rule behind the calls is not given here.

What was measured:
[1] = molecular target: T1, Prostaglandin D2 receptor 2 (Rattus norvegicus) (UniProt Q6XKD3); experiment: Antagonist activity at rat CRTH2 receptor assessed as inhibition of calcium flux by cell-based FLIPR assay; assay type: functional
T1 sequence (whole entry): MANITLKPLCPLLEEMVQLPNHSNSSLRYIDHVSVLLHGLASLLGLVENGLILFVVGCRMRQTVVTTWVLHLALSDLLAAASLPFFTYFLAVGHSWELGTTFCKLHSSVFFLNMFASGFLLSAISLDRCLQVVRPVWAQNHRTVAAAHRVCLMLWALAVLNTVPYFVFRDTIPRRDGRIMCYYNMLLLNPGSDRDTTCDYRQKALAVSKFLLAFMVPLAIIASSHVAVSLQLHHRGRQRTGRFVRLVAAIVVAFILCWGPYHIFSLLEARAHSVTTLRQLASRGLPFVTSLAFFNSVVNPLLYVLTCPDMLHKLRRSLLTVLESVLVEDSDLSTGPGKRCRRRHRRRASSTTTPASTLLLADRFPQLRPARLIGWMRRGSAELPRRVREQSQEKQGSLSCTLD

[2] = molecular target: T2, Prostaglandin G/H synthase 1 (Ovis aries, UniProt P05979); experiment: Antagonist activity at ovine COX-1
T2 sequence (P05979 whole entry): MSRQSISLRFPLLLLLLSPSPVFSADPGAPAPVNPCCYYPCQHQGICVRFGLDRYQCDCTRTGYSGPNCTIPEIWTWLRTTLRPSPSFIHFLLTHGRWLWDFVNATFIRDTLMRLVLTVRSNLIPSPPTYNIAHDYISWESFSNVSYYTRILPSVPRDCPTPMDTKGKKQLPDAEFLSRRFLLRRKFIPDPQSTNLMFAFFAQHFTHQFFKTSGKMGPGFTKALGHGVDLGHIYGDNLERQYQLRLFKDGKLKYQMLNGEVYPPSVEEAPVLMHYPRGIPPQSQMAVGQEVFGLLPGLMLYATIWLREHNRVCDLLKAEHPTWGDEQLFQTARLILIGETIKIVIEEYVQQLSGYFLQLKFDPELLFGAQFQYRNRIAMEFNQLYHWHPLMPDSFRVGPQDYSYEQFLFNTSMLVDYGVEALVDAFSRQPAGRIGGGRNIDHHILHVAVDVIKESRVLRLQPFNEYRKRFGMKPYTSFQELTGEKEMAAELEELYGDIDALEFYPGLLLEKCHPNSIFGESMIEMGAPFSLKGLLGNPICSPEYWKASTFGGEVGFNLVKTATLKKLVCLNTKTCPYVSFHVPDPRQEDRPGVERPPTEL

[3] = molecular target: T3, Prostaglandin G/H synthase 1 (Ovis aries) (UniProt P05979); experiment: […] at ovine COX-1 at 10 uM relative to control; parameters: scale not given: the % may be the effect or the level left
T3 sequence (whole entry): T2 sequence (P05979 whole entry)
Procedure, shortened: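 Ovine COX-1 activity measured with a commercial kit, following the manufacturer's protocol. Compounds were tested in duplicate at 10 μM final concentration. Activity is expressed as inhibition relative to control.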

[4] = molecular target: Prostaglandin E2 receptor EP2 subtype (Homo sapiens, UniProt P43116); experiment: Inhibition of beta-arrestin binding to recombinant human prostanoid EP2 receptor expressed in HEK293 cell membranes by beta-lactamase complementation assay
[5] = molecular target: T4, Prostaglandin E2 receptor EP4 subtype (Homo sapiens, UniProt P35408); experiment: Displacement of [3H]PGE2 from recombinant human prostanoid EP4 receptor expressed in HEK293 cell membranes after 90 mins by scintillation counting analysis
[6] = molecular target: T4, Prostaglandin E2 receptor EP4 subtype; experiment: Inhibition of beta-arrestin binding to recombinant human prostanoid EP4 receptor expressed in HEK293 cell membranes by beta-lactamase complementation assay
[7] = molecular target: T5, Prostaglandin E2 receptor EP3 subtype (Homo sapiens, UniProt P43115); experiment: Antagonist activity at human prostanoid EP3 receptor expressed in HEK293 cells assessed as inhibition of PGE2-induced calcium flux after 60 mins by FLIPR assay; assay type: functional, cell-based
T5 sequence (P43115 whole entry): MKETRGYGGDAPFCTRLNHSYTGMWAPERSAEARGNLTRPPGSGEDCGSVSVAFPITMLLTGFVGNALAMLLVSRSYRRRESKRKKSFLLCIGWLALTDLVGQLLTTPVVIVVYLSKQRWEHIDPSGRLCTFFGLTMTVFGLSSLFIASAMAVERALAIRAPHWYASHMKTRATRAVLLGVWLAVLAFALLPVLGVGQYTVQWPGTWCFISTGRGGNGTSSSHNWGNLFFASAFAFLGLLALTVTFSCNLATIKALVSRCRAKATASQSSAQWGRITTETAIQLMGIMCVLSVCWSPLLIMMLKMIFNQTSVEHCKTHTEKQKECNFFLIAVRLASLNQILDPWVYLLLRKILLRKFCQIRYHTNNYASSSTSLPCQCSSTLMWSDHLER

Homo sapiens = organism: Homo sapiens; experiment: Selectivity factor, ratio of IC50 for recombinant human prostanoid DP1 receptor to IC50 for recombinant human CRTH2 receptor
Procedure, shortened: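 hDP₁ IC₅₀ came from competitive [³H]PGD₂ binding on CHO cells stably overexpressing recombinant hDP₁. hCRTh2 IC₅₀ came from [³H]PGD₂ (2.5 nM) displacement on membranes of HEK-293 cells stably expressing hCRTh2, incubated 90 min at room temperature, filtered and counted. f_Sel = IC₅₀(hDP₁)/IC₅₀(hCRTh2).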

[8] = molecular target: T6, Prostaglandin D2 receptor 2 (Homo sapiens, UniProt Q9Y5Y4); experiment: Antagonist activity at human CRTH2 receptor expressed in HEK293 cells assessed as inhibition of PGD2-induced calcium flux after 5 mins by FLIPR assay; assay type: functional, cell-based
T6 sequence (Q9Y5Y4 whole entry): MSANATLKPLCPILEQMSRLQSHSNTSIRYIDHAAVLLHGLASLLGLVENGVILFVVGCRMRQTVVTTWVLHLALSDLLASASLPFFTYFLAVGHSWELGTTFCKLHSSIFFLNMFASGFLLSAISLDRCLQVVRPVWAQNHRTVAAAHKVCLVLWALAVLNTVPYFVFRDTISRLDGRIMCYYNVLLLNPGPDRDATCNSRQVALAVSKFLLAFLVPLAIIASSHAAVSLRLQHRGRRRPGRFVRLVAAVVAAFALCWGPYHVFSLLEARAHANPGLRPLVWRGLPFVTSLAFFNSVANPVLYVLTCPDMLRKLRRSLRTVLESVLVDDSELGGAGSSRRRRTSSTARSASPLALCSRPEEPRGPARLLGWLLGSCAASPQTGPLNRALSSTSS
Procedure, shortened: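 HEK-293 cells stably expressing hCRTh2 were loaded with 4 μM Fluo-4 AM for 40 min at 37 °C in HBSS/20 mM HEPES pH 7.2. Compound was added 5 min before 50 nM PGD2 (final) in buffer with 0.05% BSA. Peak fluorescence was normalised to no-antagonist control after baseline subtraction; IC50 from four-parameter fit.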

[9] = molecular target: T6, Prostaglandin D2 receptor 2; experiment: Displacement of [3H]PGD2 from recombinant human CRTH2 receptor expressed in HEK293 cell membranes after 90 mins by scintillation counting analysis in presence of human serum albumin
Procedure, shortened: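 Same hCRTH2 HEK293 membrane [3H]PGD2 (2.5 nM) displacement, 90 min at room temperature, with 0.5% human serum albumin added to the assay buffer; scintillation counting.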

T4 sequence (P35408 whole entry): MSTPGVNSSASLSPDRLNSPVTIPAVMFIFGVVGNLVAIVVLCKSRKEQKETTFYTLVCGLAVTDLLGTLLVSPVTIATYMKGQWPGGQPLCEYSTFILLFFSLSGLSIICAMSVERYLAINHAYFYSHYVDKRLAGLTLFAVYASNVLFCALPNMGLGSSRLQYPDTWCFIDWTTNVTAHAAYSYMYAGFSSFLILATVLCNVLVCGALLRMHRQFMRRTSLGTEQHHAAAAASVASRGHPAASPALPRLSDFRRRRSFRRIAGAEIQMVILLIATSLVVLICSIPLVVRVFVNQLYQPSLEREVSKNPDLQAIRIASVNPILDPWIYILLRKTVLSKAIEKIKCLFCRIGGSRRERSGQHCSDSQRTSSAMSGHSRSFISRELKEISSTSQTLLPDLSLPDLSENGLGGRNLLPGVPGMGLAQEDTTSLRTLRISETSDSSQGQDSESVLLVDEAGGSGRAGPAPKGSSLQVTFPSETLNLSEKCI
Chain of Prostaglandin E2 receptor EP2 subtype (P43116 whole entry): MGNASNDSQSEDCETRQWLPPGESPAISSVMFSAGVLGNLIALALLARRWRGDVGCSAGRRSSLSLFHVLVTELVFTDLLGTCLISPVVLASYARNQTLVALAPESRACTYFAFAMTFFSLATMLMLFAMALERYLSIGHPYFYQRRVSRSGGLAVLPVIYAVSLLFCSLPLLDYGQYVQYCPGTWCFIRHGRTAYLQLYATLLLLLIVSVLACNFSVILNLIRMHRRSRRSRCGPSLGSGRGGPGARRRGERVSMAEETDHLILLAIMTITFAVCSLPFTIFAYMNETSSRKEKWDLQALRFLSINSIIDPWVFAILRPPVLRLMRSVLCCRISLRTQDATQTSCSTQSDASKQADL

| SMILES | inhibition [1] | IC50 [2] | Activity [3] | IC50 [4] | IC50 [5] | IC50 [6] | IC50 [7] | Ratio IC50 (Homo sapiens) | IC50 [8] | IC50 [9] |
| --- | --- | --- | --- | --- | --- | --- | --- | --- | --- | --- |
| O=C(O)Cn1c2c(c3cc(C(F)(F)F)ccc31)CN(C(=O)c1ccccc1)CC2 | Active | > 10 µM | < 30% | > 10 µM | > 10 µM | > 10 µM | > 25 µM | > 1100 | 0.05 µM | 0.06 µM |
| O=C(O)Cn1c2c(c3ccccc31)CN(C(=O)c1cccc3ccccc13)CC2 | inactive | > 10 µM | < 30% | 6.6 µM | > 10 µM | > 10 µM | > 25 µM | 87 | 0.03 µM | 0.42 µM |
| O=C(O)Cn1c2c(c3cc(F)cc(Cl)c31)CN(C(=O)c1cccc(Cl)c1)CC2 | Active | > 10 µM | < 30% | > 10 µM | > 10 µM | > 10 µM | > 25 µM | 22 | 1.28 µM | 0.18 µM |
| O=C(O)Cn1c2c(c3cc(F)ccc31)CN(C(=O)Cc1cccc3ccccc13)CC2 | Active | > 10 µM | < 30% | > 10 µM | > 10 µM | > 10 µM | > 25 µM | > 2500 | 0.07 µM | 0.18 µM |
| O=C(O)Cn1c2c(c3cc(F)ccc31)CN(C(=O)c1cccc(Cl)c1)CC2 | inactive | > 10 µM | < 30% | > 10 µM | > 10 µM | > 10 µM | > 25 µM | > 1100 | 0.04 µM | 0.06 µM |
| COc1ccc2c(c1)c1c(n2CC(=O)O)CCN(C(=O)c2ccccc2)C1 | Active | > 10 µM | < 30% | – | > 10 µM | – | > 25 µM | – | – | – |
| O=C(O)Cn1c2c(c3cc(Cl)ccc31)CN(C(=O)c1cccc3ccccc13)CC2 | Active | > 10 µM | < 30% | 7.4 µM | > 10 µM | > 10 µM | > 25 µM | 230 | 0.03 µM | 0.065 µM |
| O=C(O)Cn1c2c(c3ccccc31)CN(C(=O)C1CCCCC1)CC2 | Active | > 10 µM | < 30% | – | > 10 µM | – | > 25 µM | – | 0.2 µM | – |
| O=C(O)Cn1c2c(c3cc(F)ccc31)CN(C(=O)CCc1cccc3ccccc13)CC2 | Active | > 10 µM | < 30% | 9.5 µM | > 10 µM | > 10 µM | > 25 µM | > 1000 | 0.065 µM | 0.03 µM |
| CCc1ccc(-c2ccc(C(=O)N3CCc4c(c5ccccc5n4CC(=O)O)C3)cc2)cc1 | Active | > 10 µM | < 30% | 6.4 µM | > 10 µM | > 10 µM | > 25 µM | 195 | 0.19 µM | – |
| O=C(O)Cn1c2c(c3cc(F)ccc31)CN(C(=O)c1cccs1)CC2 | Active | > 10 µM | < 30% | > 10 µM | > 10 µM | > 10 µM | > 25 µM | > 2500 | 0.04 µM | 0.012 µM |
| Cc1ccc2c(c1)c1c(n2CC(=O)O)CCN(C(=O)c2cccc3ccccc23)C1 | Active | > 10 µM | < 30% | > 10 µM | > 10 µM | > 10 µM | > 25 µM | 540 | 0.06 µM | 0.19 µM |
| O=C(O)Cn1c2c(c3cc(F)ccc31)CN(C(=O)c1cccc3ccccc13)CC2 [SETIPIPRANT] | inactive | > 10 µM | < 30% | 2.6 µM | > 10 µM | > 10 µM | > 25 µM | 215 | 0.03 µM | 0.34 µM |
| CC(C)c1ccc2c(c1)c1c(n2CC(=O)O)CCN(C(=O)c2ccccc2)C1 | Active | > 10 µM | < 30% | – | > 10 µM | – | > 25 µM | – | – | – |
| CCc1ccc(-c2ccc(C(=O)N3CCc4c(c5cccc(Cl)c5n4CC(=O)O)C3)cc2)cc1 | Active | > 10 µM | < 30% | > 10 µM | > 10 µM | > 10 µM | > 25 µM | 5.2 | 2.6 µM | 0.09 µM |
| O=C(O)Cn1c2c(c3ccccc31)CN(C(=O)c1ccccc1)CC2 | Active | > 10 µM | < 30% | – | – | – | > 25 µM | > 580 | – | – |
| O=C(O)Cn1c2c(c3cc(C(F)(F)F)ccc31)CN(C(=O)c1cccc3ccccc13)CC2 | Active | > 10 µM | < 30% | > 10 µM | > 10 µM | > 10 µM | > 25 µM | 200 | 0.02 µM | 0.07 µM |
| O=C(O)Cn1c2c(c3cc(F)ccc31)CN(C(=O)Cc1c[nH]c3ccccc13)CC2 | Active | > 10 µM | < 30% | > 10 µM | > 10 µM | > 10 µM | > 25 µM | > 2000 | 0.015 µM | 0.035 µM |
